The list is not random: actives were taken first. Their share in the collection is about 29%.
CYP2C19 act = cytochrome P450 2C19 (human) activation; activation factor at 5 µM; 96,000 tested, under 10 active; recombinant CYP2C19, luciferin-H EGE luminescence; active compounds read high; 0 = fully inhibited enzyme, 1 = untreated enzyme; AID 1025; P33261;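 active = activation factor of at least 2 at 5 µM in the primary screen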
Target sequence (P33261 whole entry, looked up): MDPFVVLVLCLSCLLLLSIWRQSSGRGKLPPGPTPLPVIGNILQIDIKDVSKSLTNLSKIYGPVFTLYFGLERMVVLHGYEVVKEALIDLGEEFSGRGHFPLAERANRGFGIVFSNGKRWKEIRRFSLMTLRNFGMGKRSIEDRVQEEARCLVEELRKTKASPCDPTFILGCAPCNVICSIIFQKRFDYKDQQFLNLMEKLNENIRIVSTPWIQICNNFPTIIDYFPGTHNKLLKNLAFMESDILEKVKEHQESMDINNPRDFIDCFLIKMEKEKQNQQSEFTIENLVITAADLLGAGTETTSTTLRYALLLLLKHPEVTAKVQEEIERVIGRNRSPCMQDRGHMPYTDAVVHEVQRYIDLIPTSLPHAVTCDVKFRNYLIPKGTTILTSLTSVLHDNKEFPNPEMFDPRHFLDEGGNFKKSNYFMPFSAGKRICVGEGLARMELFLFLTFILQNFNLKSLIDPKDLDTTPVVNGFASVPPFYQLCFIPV
CYP2C9 act = activators of human CYP2C9 | activation factor at 5 µM | AID 1024 | recombinant CYP2C9, luciferin-H conversion, luminescence; active compounds read high; factor 1 = untreated enzyme, 0 = blocked | hit rate 1.4% among 96,000 | P11712;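 active = activation factor of 2 or more for CYP2C9 at a 5 µM dose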
E coli WT exp = blocks growth of wild type E. coli BW25113. OD600 absorbance. growth inhibition, % at 100 µM. hit rate 0.15% among 98,000. AID 710;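 active = growth inhibition above about 50% at one test dose, limit read from the data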;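 also: growth measured after 20 h incubation at 37 °C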
CYP2C9 inh = inhibitors of human CYP2C9; P11712; CYP2C9 Supersomes, luciferin-H conversion, luminescence; inhibition, % at 5 µM; hit rate 20% among 96,000; AID 777;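 active = blocking of liver enzyme CYP2C9 beyond about 50% at 5 µM, limit read from the data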
tolC growth inh = growth inhibitors of E. coli BW25113 tolC mutant | OD615 | growth inhibition, % at 10 µM (by protocol) | hit rate 2.2% among 65,000 | AID 573;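 active = growth inhibition at or above a cutoff equal to the mean over every tested compound plus 3 SD, cut at about 60% in these data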;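 also: growth measured after 20 h incubation at 37 °C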
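signal = optical density read at 615 nm | test system = E. coli ΔtolC::kan strain BW25113 | timing = 20 h compound exposure of bacteria at 37 °C | buffer or medium = LB medium plus 50 µg/mL kanamycin | compound dosing = 10 µM final, single dose | evaluation = % inhibition of E. coli growth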
CYP2C19 inhib = inhibitors of human CYP2C19; inhibition, % at 5 µM; AID 778; hit rate 21% among 96,000; P33261; CYP2C19 Supersomes, luciferin-H EGE luminescence, 30 min;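 active = CYP2C19 inhibition above a set limit at 5 µM in the primary screen, cut at about 50% in these data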
Of the large screens only hits and unclear results are named; the others gave an inactive call.

Cc1occc1-c1nnc2sc(-c3ccc(-c4ccc(Cl)cc4)o3)nn12	none (no result: CYP2C19 act, CYP2C9 act, E coli WT exp, CYP2C9 inh, CYP2C19 inhib)
CCOCCCNC(=O)C1CCN(S(=O)(=O)N(CC(C)C)CC(C)C)CC1	none
CCCCOc1cc(C)nc(NCc2ccccc2)n1	tolC growth inh 67
COc1ccc(C2C=C(c3cccs3)Nc3nc(CCCO)nn32)cc1 (stereo unspecified)	none
COC(=O)/C(=C1/Oc2cc3c(cc2S1)OCO3)C(F)(F)F	none
COC(=O)c1[nH]c2ccc(C)cc2c1NS(=O)(=O)c1ccc(F)cc1	tolC growth inh 82.6, CYP2C19 inhib 76.8
O=S(=O)(c1ccc(Cl)c(Cl)c1)c1snnc1-c1ccccc1	CYP2C9 inh 90, CYP2C19 inhib 99 (no result: tolC growth inh)
CCOC(=O)C(Sc1ncnc2c1sc1nc(N3CCOCC3)c3c(c12)CCCC3)c1ccccc1 (stereo unspecified)	none (no result: tolC growth inh)
COc1ccccc1-c1nnc(Sc2nc([N+](=O)[O-])nn2C)o1	none (no result: tolC growth inh)
O=S(=O)(Nc1cccnc1)c1ccc2c(c1)OCCO2	CYP2C19 inhib 58
COc1ccc(-c2nnc(SCC(=O)Nc3ncc(C)s3)n2-c2ccccc2)cc1OC	CYP2C9 inh 51, CYP2C19 inhib 62
O=C1/C(=C/c2ccccc2)NC(=S)N1C(c1ccccc1)c1ccccc1	CYP2C9 inh 59.6 (no result: tolC growth inh)
CCCn1c(SCC(=O)OCc2ccccc2)nc2c1c(=O)n(C)c(=O)n2C	none
COC(=O)[C@H](C)NC(=O)Nc1ccc(Oc2ccccc2)cc1	none
O=C(CCCN1C(=O)c2cccnc2C1=O)N1CC(=O)N(CCc2ccccc2)C(=O)C1	none
COCCn1c(SCC(=O)Nc2ncc(C)s2)nc2sc3c(c2c1=O)CCC3	CYP2C9 inh 52
CCSc1nc(N)c(C#N)c(-c2ccccc2Cl)c1C#N	none
CCN(c1ccc(OC)cc1)S(=O)(=O)c1ccc2c(c1)CCN2C(=O)CCC(=O)O	CYP2C9 inh 70.1
O=C1CSC(c2cn(-c3ccccc3)nc2-c2cc3ccccc3oc2=O)N1Cc1ccccc1 (stereo unspecified)	none (no result: tolC growth inh)
CCOC(=O)N1CCN(CC(=O)Nc2c(C(=O)OC)[nH]c3ccccc23)CC1	none
COc1ccc(CC(NC(C)=O)C(=O)N2CCN(C(=O)Nc3ccc(Cl)cc3)CC2)cc1OC (stereo unspecified)	none
C(=N\N1CCN(Cc2ccccc2)CC1)/c1cccs1	CYP2C19 inhib 60 (no result: tolC growth inh)
Cn1nc(-c2ccc(C(=O)Nc3cccnc3)cc2)c2ccccc2c1=O	CYP2C9 inh 53.3, CYP2C19 inhib 58.5
CC(NC(=O)COC(=O)c1ccco1)c1ccccc1 (stereo unspecified)	none (no result: tolC growth inh)
CCC(=O)Nc1nnc(-c2ccncc2)s1	CYP2C19 inhib 75.3 (no result: tolC growth inh)
CCOC(=O)CNC(=O)c1cc(-c2ccc3c(c2)OCCO3)oc1C	none
CCOCCCNC(=O)C(c1ccc(C)cc1)N(Cc1ccc2c(c1)OCO2)C(=O)c1cnccn1 (stereo unspecified)	none
Cc1cnc(NC(=O)CSc2nnc(-c3ccncc3)n2C2CCCCC2)s1	CYP2C19 inhib 76
CC(C)c1nc(SCC(=O)N2c3ccccc3CC2C)c2ccccc2n1 (stereo unspecified)	CYP2C9 inh 99, CYP2C19 inhib 59 (no result: tolC growth inh)
Cc1c(C(=O)Nc2ccc(Cl)cc2)c2ccccn2c1C(=O)c1ccc([N+](=O)[O-])cc1	CYP2C9 inh 81 (no result: tolC growth inh)
CCCc1cc(C(=O)O)c2ccccc2n1	none (no result: tolC growth inh)
CCOC(=O)SC1=N/C(=C\c2ccc(N(C)C)cc2)C(=O)S1	CYP2C9 inh 68
CN(C)S(=O)(=O)c1ccc2oc(SCC(=O)NCC(F)(F)F)nc2c1	none
Cc1cccc(-n2ncc3c(NCc4cccs4)ncnc32)c1	CYP2C9 inh 51
CCOc1ccccc1NC(=O)CSc1nc2cccnc2n1C	CYP2C19 inhib 65.7
CSc1nnc(-c2ccc(S(=O)(=O)N3CCOCC3)cc2)n1CC1CCCO1 (stereo unspecified)	none
CCn1ncc(/C=C/C(=O)Nc2c(C)nn(Cc3ccc(Cl)cc3Cl)c2C)c1C	none (no result: tolC growth inh)
O=C(NCCN1CCOCC1)c1cc2c(=O)n3ccccc3nc2n1Cc1ccccc1	CYP2C19 inhib 54.8
COc1ccc(C(=O)N2CC=C(c3ccccc3)CC2)cc1S(=O)(=O)N1CCOCC1	CYP2C9 inh 81.0, CYP2C19 inhib 86.5
CN(C)S(=O)(=O)N(CC(=O)N(Cc1ccccc1)Cc1ccccc1)c1ccccc1	CYP2C9 inh 85, CYP2C19 inhib 81 (no result: tolC growth inh)
COc1cccc(Cn2c(N)c(C#N)c3nc4ccccc4nc32)c1OC	none
COc1ccc(S(=O)(=O)Nc2cc(C(C)C)c(O)cc2C)cc1	CYP2C19 inhib 88
COc1ccc(Sc2cc(C(F)(F)F)nc(-c3ccccn3)n2)cc1	CYP2C9 inh 65.7 (no result: tolC growth inh)
Cc1nc(C)c(-c2csc(NCc3ccccc3)n2)s1	CYP2C19 inhib 83
CC(=O)N1CCC2(CC1)CC(=O)c1cc(OCC(=O)NCc3ccco3)ccc1O2	none
Cc1noc(C)c1S(=O)(=O)N1CCCC(C(=O)N2CCC(C)CC2)C1 (stereo unspecified)	none
CCOc1ccc(-n2c(SCC(=O)Nc3ccc(OC)cc3OC)nc3c(c2=O)SCC3)cc1	none
CC(=N/O)/C(=N\O)c1ccc(C)o1	none
Cc1nc2sc3c(c2c2nnc(SCC(=O)NCc4ccco4)n12)CCCC3	CYP2C9 inh 72, CYP2C19 inhib 98
CCCCCCC(C)n1cc(C(C)=O)c(=O)[nH]c1=O (stereo unspecified)	none (no result: tolC growth inh)
CCCC(=O)n1nc(-c2ccc(OC)cc2)nc1N	CYP2C19 inhib 53
COC(=O)c1ccc(COc2ccc3c(C)c(C)c(=O)oc3c2C)o1	none
O=C(CSc1n[nH]c(-c2ccncc2)n1)NC1CCS(=O)(=O)C1 (stereo unspecified)	CYP2C9 inh 72.2
CCOc1ccccc1N(CC(=O)OC)S(C)(=O)=O	none
Cc1ccc(C(=O)Nc2ccc3c(c2)CCC3)o1	CYP2C19 inhib 78
CCn1c(=O)c(C(=O)NCCc2ccccc2)c(O)c2ccccc21	CYP2C19 inhib 50
CC(/C=N/NC(=O)c1cc(-c2ccncc2)nc2ccccc12)=C\c1ccco1	CYP2C9 inh 100, CYP2C19 inhib 96 (no result: tolC growth inh)
C=CCn1c(SCCC)nc(O)cc1=O	none (no result: tolC growth inh)
Cc1ccc(NC(=O)CSc2nc(NS(=O)(=O)c3ccccc3)cc(=O)[nH]2)cc1	CYP2C9 inh 61 (no result: tolC growth inh)
COc1ccc(O)c(-c2c(-c3ccc(Cl)cc3)n[nH]c2C)c1	CYP2C9 inh 72, CYP2C19 inhib 99
CCCCn1nnnc1SCC(=O)NCc1ccccc1	none (no result: tolC growth inh)
COc1ccc(-c2nsc(SCC(=O)Nc3cc(C)on3)n2)cc1	CYP2C9 inh 54
Cc1onc(-c2ccccc2)c1C(=O)Nc1cccc(C#N)c1	CYP2C19 inhib 55
Cc1sc2nc(C3CC3)nc(SCC(=O)NCc3ccco3)c2c1C	CYP2C19 inhib 84
CC(C)c1cc(C(=O)N2CCN(C(c3ccccc3)c3ccccc3)CC2)no1	none (no result: CYP2C19 act, CYP2C9 act, E coli WT exp, CYP2C9 inh, CYP2C19 inhib)
CC(=O)Nc1ccccc1Nc1cc(C#N)c(C#N)cc1[N+](=O)[O-]	none (no result: E coli WT exp, tolC growth inh)
COCCn1c(CNc2ccc(F)cc2)nnc1SCC(=O)Nc1ccc(OC)cc1OC	none
O=C(Cc1ccccc1)NC(NCCCN1CCOCC1)(C(F)(F)F)C(F)(F)F	none
